Two compounds from paper PMC7746607 (Nature, 2020) can be followed below.

Test [1] has as its target mouse KSR1-Nanoluc (KSR-bound MEK) (UniProt Q02750+Q61097). Kind of test: NanoBRET in-cell steady-state competition with tram-bo tracer on KSR1-luc. The class given is binding. The note with it: MEK1-luc vs KSR1-luc. A general note: In BRET a luciferase serves as donor, and the signal depends on an acceptor being close.
A further test has as its target KSR1-luc (KSR-bound MEK) (UniProt Q02750+Q61097). Kind of test: NanoBRET washout, intracellular residence time on KSR1-luc. The test is classed as binding, mouse. The following applies: 175-minute time course, range of inhibitor concentrations, tram-bo 1 μM.
The target of the next test is MEK1-luc (Homo sapiens, UniProt Q02750). Kind of test: NanoBRET washout, intracellular residence time on MEK1-luc. The test is classed as binding. The following applies: 175-minute time course, tram-bo 1 μM.
Another test addresses RET-luc (Homo sapiens, UniProt P07949). Kind of test: NanoBRET control kinase dose response, RET-luc. The class given is binding. The note with it: 293T cells, tram-bo or tracer K5.
The next test deals with SRC-luc (Homo sapiens, UniProt P12931). Kind of test: NanoBRET control kinase dose response, SRC-luc. The class given is binding. The following applies: 293T cells, tram-bo or tracer K4.
Test [2] deals with BRAF and MEK1 interaction (Homo sapiens, UniProt Q02750). Kind of test: IP/WB of endogenous MEK1 from HCT116 cells, BRAF pulldown. The class given is cell-based. The following applies: HCT116, 200 nM, 1 hour. Put shortly:
(§1)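 HCT116 cells were plated 48 h to ~70% confluency, then transfected (Lipofectamine 3000) with FLAG-KSR1 (2.3 μg, WT) or FLAG-BRAF (10 μg, WT). At 24 h cells got 0.1% DMSO or 200 nM test compound for 1 h, then were lysed in NP-40 buffer on ice for 30 min. 250 μg lysate was rotated 4 h at 4 °C with anti-MEK1/Protein A resin, with an IgG control. Anti-FLAG immunoblot; three independent experiments.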

For test [3], the target named is KSR1 and MEK1 interaction (UniProt Q02750+Q61097). The test is classed as cell-based, mouse KSR1, human HCT116 cells. The note with it: HCT116, wild-type KSR1, 200 nM, 1 hour. Put shortly:
as §1

Sequence of RET-luc (P07949 29-1114): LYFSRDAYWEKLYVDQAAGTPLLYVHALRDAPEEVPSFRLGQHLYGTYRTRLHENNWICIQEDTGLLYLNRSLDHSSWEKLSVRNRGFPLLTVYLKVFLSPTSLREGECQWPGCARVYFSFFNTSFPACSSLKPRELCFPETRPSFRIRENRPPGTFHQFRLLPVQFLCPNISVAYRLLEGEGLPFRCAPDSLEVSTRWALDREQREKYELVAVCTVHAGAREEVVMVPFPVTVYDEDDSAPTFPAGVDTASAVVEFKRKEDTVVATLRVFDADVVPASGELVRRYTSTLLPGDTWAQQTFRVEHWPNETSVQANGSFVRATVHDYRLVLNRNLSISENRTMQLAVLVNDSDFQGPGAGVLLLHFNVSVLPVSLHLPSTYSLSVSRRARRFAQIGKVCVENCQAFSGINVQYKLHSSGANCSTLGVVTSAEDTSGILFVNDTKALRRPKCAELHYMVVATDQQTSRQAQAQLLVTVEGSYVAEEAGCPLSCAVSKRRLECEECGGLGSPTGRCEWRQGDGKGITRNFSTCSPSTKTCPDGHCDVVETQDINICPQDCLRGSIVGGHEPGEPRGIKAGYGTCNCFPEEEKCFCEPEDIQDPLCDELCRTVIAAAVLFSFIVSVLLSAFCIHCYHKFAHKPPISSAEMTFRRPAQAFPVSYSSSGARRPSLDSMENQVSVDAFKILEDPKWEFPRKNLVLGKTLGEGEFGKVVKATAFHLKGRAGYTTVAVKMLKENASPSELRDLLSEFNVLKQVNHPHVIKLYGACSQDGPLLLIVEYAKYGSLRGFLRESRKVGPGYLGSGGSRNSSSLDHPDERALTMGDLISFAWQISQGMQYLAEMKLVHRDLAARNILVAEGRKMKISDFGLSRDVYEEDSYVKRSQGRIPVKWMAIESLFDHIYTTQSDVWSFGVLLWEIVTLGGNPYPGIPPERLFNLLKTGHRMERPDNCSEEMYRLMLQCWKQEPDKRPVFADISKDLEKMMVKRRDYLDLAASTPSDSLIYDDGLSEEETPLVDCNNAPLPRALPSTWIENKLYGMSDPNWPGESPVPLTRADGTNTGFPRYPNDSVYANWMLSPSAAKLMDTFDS
Sequence of KSR1 and MEK1 interaction (Q02750 whole entry): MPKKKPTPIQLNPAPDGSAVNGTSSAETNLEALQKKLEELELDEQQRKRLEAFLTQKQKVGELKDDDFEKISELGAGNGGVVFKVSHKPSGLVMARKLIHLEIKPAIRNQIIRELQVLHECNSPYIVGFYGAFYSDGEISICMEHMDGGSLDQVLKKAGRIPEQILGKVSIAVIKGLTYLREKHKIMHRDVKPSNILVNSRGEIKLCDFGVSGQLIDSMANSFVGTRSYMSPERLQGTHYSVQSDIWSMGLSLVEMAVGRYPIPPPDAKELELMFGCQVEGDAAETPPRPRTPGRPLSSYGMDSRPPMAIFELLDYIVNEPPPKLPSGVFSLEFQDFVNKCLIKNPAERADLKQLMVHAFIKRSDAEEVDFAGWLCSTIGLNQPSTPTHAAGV
Sequence of KSR1 and MEK1 interaction (Q61097 whole entry): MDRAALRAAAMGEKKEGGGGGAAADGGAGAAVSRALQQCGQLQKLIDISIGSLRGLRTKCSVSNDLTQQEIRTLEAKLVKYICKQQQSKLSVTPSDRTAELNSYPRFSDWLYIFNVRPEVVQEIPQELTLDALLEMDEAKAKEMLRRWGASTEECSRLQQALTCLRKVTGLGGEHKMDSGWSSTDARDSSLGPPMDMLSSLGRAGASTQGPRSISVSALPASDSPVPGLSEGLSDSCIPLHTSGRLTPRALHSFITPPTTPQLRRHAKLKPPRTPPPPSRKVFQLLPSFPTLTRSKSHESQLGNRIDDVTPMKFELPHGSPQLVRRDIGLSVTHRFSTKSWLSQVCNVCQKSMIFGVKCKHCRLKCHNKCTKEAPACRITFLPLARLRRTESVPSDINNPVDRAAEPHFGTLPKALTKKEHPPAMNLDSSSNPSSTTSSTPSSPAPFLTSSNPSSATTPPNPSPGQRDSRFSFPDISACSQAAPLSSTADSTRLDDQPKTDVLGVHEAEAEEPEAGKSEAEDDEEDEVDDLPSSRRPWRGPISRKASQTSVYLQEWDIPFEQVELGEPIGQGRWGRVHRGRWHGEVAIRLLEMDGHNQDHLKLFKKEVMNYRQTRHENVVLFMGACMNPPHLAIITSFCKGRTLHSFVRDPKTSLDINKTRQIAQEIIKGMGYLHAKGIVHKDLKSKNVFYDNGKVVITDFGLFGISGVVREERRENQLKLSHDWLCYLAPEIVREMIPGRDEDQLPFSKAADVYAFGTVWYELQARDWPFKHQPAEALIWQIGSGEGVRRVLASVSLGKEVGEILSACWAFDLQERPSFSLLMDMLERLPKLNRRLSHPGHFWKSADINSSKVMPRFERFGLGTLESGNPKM
Sequence of mouse KSR1-Nanoluc (KSR-bound MEK) (Q02750 whole entry): as the sequence (Q02750 whole entry) above
Sequence of mouse KSR1-Nanoluc (KSR-bound MEK) (Q61097 whole entry): as the sequence (Q61097 whole entry) above
Sequence of BRAF and MEK1 interaction (Q02750 whole entry): as the sequence (Q02750 whole entry) above
Sequence of KSR1-luc (KSR-bound MEK) (Q02750 whole entry): as above
Sequence of KSR1-luc (KSR-bound MEK) (Q61097 whole entry): as the sequence (Q61097 whole entry) above
Sequence of MEK1-luc (Q02750 whole entry): as the sequence (Q02750 whole entry) above
Sequence of SRC-luc (P12931 whole entry): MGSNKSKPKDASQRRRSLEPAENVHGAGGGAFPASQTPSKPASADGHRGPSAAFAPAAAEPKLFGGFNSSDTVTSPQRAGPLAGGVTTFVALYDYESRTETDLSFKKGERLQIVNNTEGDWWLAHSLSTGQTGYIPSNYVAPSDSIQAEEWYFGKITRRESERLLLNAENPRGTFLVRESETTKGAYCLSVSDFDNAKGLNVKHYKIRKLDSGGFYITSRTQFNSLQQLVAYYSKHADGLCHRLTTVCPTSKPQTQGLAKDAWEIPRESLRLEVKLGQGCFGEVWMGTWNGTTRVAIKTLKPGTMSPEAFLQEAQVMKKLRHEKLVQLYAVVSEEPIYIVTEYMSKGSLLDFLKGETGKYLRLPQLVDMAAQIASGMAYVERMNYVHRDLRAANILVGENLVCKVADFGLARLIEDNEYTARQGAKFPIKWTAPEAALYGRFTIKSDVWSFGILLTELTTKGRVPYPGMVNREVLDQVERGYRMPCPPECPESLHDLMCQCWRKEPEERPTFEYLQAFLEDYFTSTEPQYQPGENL

Take `O=C(c1ccc(F)c(F)c1Nc1ccc(I)cc1F)N1CC(O)([C@@H]2CCCCN2)C1` [cobimetinib, Cobimetinib]: the “difference in potency (IC50) between KSR1-luc and MEK1-luc” value in test [1] is ~ 20 fold. Also, the “dissociation after washout on KSR1-luc (BRET signal recovery)” value at KSR1-luc (KSR-bound MEK) was “dissociated more readily”. The “dissociation after washout on MEK1-luc” value at MEK1-luc is “dissociated more readily”.

On to `CC(=O)Nc1cccc(-n2c(=O)n(C3CC3)c(=O)c3c(Nc4ccc(I)cc4F)n(C)c(=O)c(C)c32)c1` [trametinib, Trametinib], for which the “dose response on RET-luc” value on RET-luc is on record as “no discernible dose response”. Besides, at SRC-luc, the “dose response on SRC-luc” value is recorded as “no discernible dose response”. Moreover, the “co-immunoprecipitation of BRAF via endogenous MEK” value in test [2] is “diminished binding of BRAF”. For the same compound, the “co-immunoprecipitation of KSR1 via endogenous MEK” value in test [3] is given as “sustained pulldown of KSR1”.
